For the first data set, the species on record is Rattus norvegicus. The experiment in a line: Biodistribution studied in the adrenals of immature Fischer female rats at 5 hour. Type of data set: ADME, organism-based, Adrenal gland. The note with it: in vivo. Summed up:
(§1)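 Immature female Fischer rats (24 days old, 55–60 g), unanesthetized in retention cages, given 3 μCi (111 kBq) nca 125I-labeled steroid in 200 μL via lateral tail vein. Vehicle was 9% ethanol in saline with 1% Tween-80, filtered 0.22 μm. Killed at 5 h under ether; tissues KCl-washed, blotted, weighed, gamma-counted; % ID/g, average of 4–5 rats, % CV.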
`C[C@@H]1Cc2cc(O)ccc2[C@H]2CC[C@@]3(C)[C@@H](CC[C@@]3(O)/C=C\[125I])[C@H]12` had a Concentration of 0.88%.

In another data set the target is Estrogen receptor (Mus musculus) (UniProt O08537+P19785). As to the kind of experiment: Relative binding affinity for murine cytoplasmic estrogen receptor as displacement of [3H]estradiol. Type of data set: protein assay.
Sequence of Estrogen receptor (Mus musculus) (O08537 whole entry, looked up): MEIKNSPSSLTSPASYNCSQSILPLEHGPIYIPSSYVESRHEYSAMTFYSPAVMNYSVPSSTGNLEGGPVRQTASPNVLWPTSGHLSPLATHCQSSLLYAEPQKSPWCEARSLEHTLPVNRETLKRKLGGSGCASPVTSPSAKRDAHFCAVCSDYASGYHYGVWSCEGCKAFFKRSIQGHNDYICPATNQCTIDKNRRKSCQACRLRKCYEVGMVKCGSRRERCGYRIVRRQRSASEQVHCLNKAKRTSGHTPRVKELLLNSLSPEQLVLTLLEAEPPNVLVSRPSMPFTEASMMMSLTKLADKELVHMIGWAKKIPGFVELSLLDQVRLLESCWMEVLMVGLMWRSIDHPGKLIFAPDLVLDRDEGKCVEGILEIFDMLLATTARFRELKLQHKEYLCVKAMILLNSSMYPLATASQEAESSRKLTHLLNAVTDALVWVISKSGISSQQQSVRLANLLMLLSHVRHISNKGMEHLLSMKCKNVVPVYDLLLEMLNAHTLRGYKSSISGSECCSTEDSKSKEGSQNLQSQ
Sequence of Estrogen receptor (Mus musculus) (P19785 whole entry, looked up): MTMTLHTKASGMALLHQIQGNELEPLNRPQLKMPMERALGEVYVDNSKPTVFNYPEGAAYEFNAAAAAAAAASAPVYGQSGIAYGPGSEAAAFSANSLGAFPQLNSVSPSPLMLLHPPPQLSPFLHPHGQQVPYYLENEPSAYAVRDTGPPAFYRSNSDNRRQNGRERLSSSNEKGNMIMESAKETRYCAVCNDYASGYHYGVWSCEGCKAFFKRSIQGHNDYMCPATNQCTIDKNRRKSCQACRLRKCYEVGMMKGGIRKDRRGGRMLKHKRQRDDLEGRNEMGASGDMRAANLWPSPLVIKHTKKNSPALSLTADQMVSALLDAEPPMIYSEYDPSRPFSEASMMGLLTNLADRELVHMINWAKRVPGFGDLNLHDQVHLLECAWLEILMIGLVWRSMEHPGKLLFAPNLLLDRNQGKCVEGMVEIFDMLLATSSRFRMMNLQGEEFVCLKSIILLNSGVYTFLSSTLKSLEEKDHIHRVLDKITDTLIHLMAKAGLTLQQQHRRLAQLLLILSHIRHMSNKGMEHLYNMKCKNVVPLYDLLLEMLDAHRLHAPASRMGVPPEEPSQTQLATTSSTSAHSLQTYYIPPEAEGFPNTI
Details: not given
Summed up:
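Murine uterine cytoplasmic extract incubated 18 h at 0–4 °C with 20 nM [3H]estradiol, with or without competitor at 2 nM to 20 μM. Concentration for 50% competition of specific binding was read from the curve. RBA = 100 × ratio of estradiol to competitor concentration at 50% competition. Mean of three experiments.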
In general terms: Displacement assays read how much labelled ligand stays bound in the presence of the test substance.
For `C=C[C@]1(O)CC[C@H]2[C@@H]3[C@H](C)Cc4cc(O)ccc4[C@H]3CC[C@@]21C`, the relative binding affinity (RBA) was found to be 58.1. On to `C=C[C@]1(O)CC[C@H]2[C@@H]3CCc4cc(O)ccc4[C@H]3[C@@H](OC)C[C@@]21C`, for which the relative binding affinity (RBA) turned out to be 13.5. The compound `C[C@@H]1Cc2cc(O)ccc2[C@H]2CC[C@@]3(C)[C@@H](CC[C@@]3(O)/C=C/I)[C@H]12` displayed a relative binding affinity (RBA) of 43.2. Consider `C[C@]12CC[C@@H]3c4ccc(O)cc4CC[C@H]3[C@@H]1CC[C@@]2(O)/C=C\I`, for which the relative binding affinity (RBA) stood at 46.7.

`C[C@@H]1Cc2cc(O)ccc2[C@H]2CC[C@@]3(C)[C@@H](CC[C@@]3(O)/C=C\I)[C@H]12` gave a relative binding affinity (RBA) of 44.9. In turn, `C#C[C@]1(O)CC[C@H]2[C@@H]3CCc4cc(O)ccc4[C@H]3[C@@H](OC)C[C@@]21C` showed a relative binding affinity (RBA) of 15.3. Take `C#C[C@]1(O)CC[C@H]2[C@@H]3CCc4cc(O)ccc4[C@H]3[C@@H](OCC)C[C@@]21C`: the relative binding affinity (RBA) stood at 21.

Compound `CO[C@H]1C[C@@]2(C)[C@@H](CC[C@@]2(O)/C=C\I)[C@@H]2CCc3cc(O)ccc3[C@H]21` showed a relative binding affinity (RBA) of 32. The compound `CO[C@H]1C[C@@]2(C)[C@@H](CC[C@@]2(O)/C=C/I)[C@@H]2CCc3cc(O)ccc3[C@H]21` showed a relative binding affinity (RBA) of 27.7. `CCO[C@H]1C[C@@]2(C)[C@@H](CC[C@@]2(O)/C=C/I)[C@@H]2CCc3cc(O)ccc3[C@H]21`: the relative binding affinity (RBA) is 21.6. As to `C#C[C@]1(O)CC[C@H]2[C@@H]3[C@H](C)Cc4cc(O)ccc4[C@H]3CC[C@@]21C`, the relative binding affinity (RBA) turned out to be 73.1. Compound `CCO[C@H]1C[C@@]2(C)[C@@H](CC[C@@]2(O)/C=C\I)[C@@H]2CCc3cc(O)ccc3[C@H]21` returned a relative binding affinity (RBA) of 30.8. In the case of `C[C@]12CC[C@@H]3c4ccc(O)cc4CC[C@H]3[C@@H]1CC[C@@]2(O)/C=C/I`, the relative binding affinity (RBA) turned out to be 32.8.

For the next data set, the species on record is Rattus norvegicus. The experiment in a line: Biodistribution studied in the ovaries of immature Fischer female rats at 5 hour. Type of data set: ADME, organism-based, Female gonad. The note with it: in vivo. Summed up: as §1
`C[C@@H]1Cc2cc(O)ccc2[C@H]2CC[C@@]3(C)[C@@H](CC[C@@]3(O)/C=C/[125I])[C@H]12` registered a Concentration of 2.91%.

Values taken from ChEMBL document CHEMBL1125613, “Synthesis, receptor binding, and tissue distribution of 7 alpha- and 11 beta-substituted (17 alpha,20E)- and (17 alpha,20Z)-21-[125I]iodo-19-norpregna-1,3,5(10),20-tetraene-3,17-diols” (J Med Chem, 1991).
